# In ChEMBL document CHEMBL3997844, “Synthesis and anti-inflammatory activity of isoquebecol” (Bioorg Med Chem, 2017):
# How the values were obtained:
# [1] = Cytotoxicity against human U937-derived macrophage-like cells assessed as reduction in cell viability after 24 hrs by MTT assay; type: cell-based, U-937; details: read-out: MNCC
# Summary of the method: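 PMA-differentiated U937 macrophage-like cells (1×10^6 cells/well, RPMI-1% FBS) exposed to 2-fold serial dilutions from 1000 to 7.81 µM for 24 h. Viability read by MTT assay; highest non-cytotoxic concentration recorded.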
# U-937 [2] = experiment: Anti-inflammatory activity in human U937-derived macrophage-like cells assessed as inhibition of LPS-induced IL-6 secretion at 250 uM preincubated for 2 hrs followed by LPS addition measured after 24 hrs by ELISA relative to control; type: functional
# U-937 [3] = experiment: Anti-inflammatory activity in human U937-derived macrophage-like cells assessed as inhibition of LPS-induced IL-6 secretion at 125 uM preincubated for 2 hrs followed by LPS addition measured after 24 hrs by ELISA relative to control; type: functional
# U-937 [4] = experiment: Anti-inflammatory activity in human U937-derived macrophage-like cells assessed as inhibition of LPS-induced IL-6 secretion at 62.5 uM preincubated for 2 hrs followed by LPS addition measured after 24 hrs by ELISA relative to control; type: functional
# U-937 [5] = experiment: Anti-inflammatory activity in human U937-derived macrophage-like cells assessed as inhibition of LPS-induced IL-6 secretion at 31.25 uM preincubated for 2 hrs followed by LPS addition measured after 24 hrs by ELISA relative to control; type: functional
# U-937 [6] = experiment: Anti-inflammatory activity in human U937-derived macrophage-like cells assessed as inhibition of LPS-induced IL-6 secretion at 500 uM preincubated for 2 hrs followed by LPS addition measured after 24 hrs by ELISA relative to control; type: functional
# U-937 [7] = experiment: Anti-inflammatory activity in human U937-derived macrophage-like cells assessed as inhibition of LPS-induced IL-6 secretion preincubated for 2 hrs followed by LPS addition measured after 24 hrs by ELISA; type: functional, cell-based
SMILES,MNTC at 24 h [1] [µM],inhibition at 250 µM (U-937 [2]) [%],inhibition at 125 µM (U-937 [3]) [%],inhibition at 62.5 µM (U-937 [4]) [%],inhibition at 31.25 µM (U-937 [5]) [%],inhibition at 500 µM (U-937 [6]) [%],inhibition (U-937 [7])
COc1ccc(C(CO)C(c2ccc(OC)c(O)c2)c2ccc(OC)c(O)c2)cc1O (centres undefined),250,96.9,48.3,43.3,34.5,99.7,Dose-dependent effect
COc1cc(CCO)ccc1O,> 1000,0.9,1.1,,,1.2,
CCOC(=O)C(c1ccccc1)C(c1ccccc1)c1ccccc1 (centres undefined),62.5,85.3,2,0.4,0.2,99.8,
CCOC(=O)C(c1ccc(O)c(OC)c1)C(c1ccc(O)c(OC)c1)c1ccc(O)c(OC)c1 (centres undefined),250,91.9,34.6,9.4,4,100,
COc1cc(CC(=O)O)ccc1O [HOMOVANILLIC ACID],> 1000,0.2,0.3,,,0.6,
COc1cc(C(=O)CO)ccc1O,500,64.4,4.9,,,90.1,
OCC(c1ccccc1)C(c1ccccc1)c1ccccc1 (centres undefined),31.2,100,100,15.6,1.4,100,
CCOC(=O)C(c1ccc(OC)c(O)c1)C(c1ccc(OC)c(O)c1)c1ccc(OC)c(O)c1 (centres undefined),62.5,96.8,41.3,5.9,3,100,
COc1ccc(CC(=O)O)cc1O,> 1000,2.1,0.5,,,2,
COc1ccc(C(O)CO)cc1O (centres undefined),500,20.9,1.4,,,83.8,
CCOC(=O)Cc1ccc(OC)c(O)c1,> 1000,3.2,0.8,,,8.3,
COc1cc(Cc2ccc(O)c(OC)c2)ccc1O,500,90.5,27.5,,,98.1,
COc1cc(C(CO)C(c2ccc(O)c(OC)c2)c2ccc(O)c(OC)c2)ccc1O (centres undefined),500,84.7,55.3,4.7,3.7,93.8,Dose-dependent effect
CCOC(=O)Cc1ccc(O)c(OC)c1,> 1000,0.4,0.2,,,0.8,
CCOC(=O)C(=C(c1ccccc1)c1ccccc1)c1ccccc1,< 15.6,100,11,0.5,0.5,100,
CCOC(=O)C(=C(c1ccc(O)c(OC)c1)c1ccc(O)c(OC)c1)c1ccc(O)c(OC)c1,62.5,100,99.5,11.2,2.5,100,
COc1ccc(C(=O)CO)cc1O,500,24.1,0.8,,,92.5,
CCOC(=O)C(=C(c1ccc(OC)c(O)c1)c1ccc(OC)c(O)c1)c1ccc(OC)c(O)c1,62.5,100,97.8,31.2,0.8,100,
COc1ccc(CCO)cc1O,> 1000,2.7,0.9,,,5.1,
COc1ccc(Cc2ccc(OC)c(O)c2)cc1O,500,92.5,50.7,,,99.8,
COc1cc(C(O)CO)ccc1O (centres undefined),500,8,2.1,,,86.8,
